Hits are enriched below; roughly 1.3% of the tested compounds scored in any of these assays.
Diaph inh CS: inhibits diaphorase or chemically oxidizes, flagging diaphorase assay artifacts. diaphorase resazurin-to-resorufin fluorescence, NADH, 16 min; bacterial (C. kluyveri) enzyme, not human. inhibition, % at 20 µM. hit rate 0.69% among 190,000. AID 1217;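 active = primary screen inhibition at 20 µM above a set limit, cut at about 50% in these data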
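Assay system: diaphorase enzyme from Clostridium kluyveri; Input: enzyme working solution with 0.14 U/mL diaphorase; Timing: 16 min at room temperature; Technique: resorufin fluorescence, excitation 544 nm, emission 590 nm; Benchmarks: positive control minus NADH, DMSO neutral control.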
HKDC1 inhibitor: HKDC1 (human) hexokinase inhibition; hit rate 0.16% among 340,000; inhibition, % at 20 µM; Q2TB90; recombinant HKDC1, G6PDH/diaphorase resazurin coupled fluorescence;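 active = inhibition above about 35% when tested at 20 µM, limit read from the data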
Target sequence (Q2TB90 whole entry, looked up): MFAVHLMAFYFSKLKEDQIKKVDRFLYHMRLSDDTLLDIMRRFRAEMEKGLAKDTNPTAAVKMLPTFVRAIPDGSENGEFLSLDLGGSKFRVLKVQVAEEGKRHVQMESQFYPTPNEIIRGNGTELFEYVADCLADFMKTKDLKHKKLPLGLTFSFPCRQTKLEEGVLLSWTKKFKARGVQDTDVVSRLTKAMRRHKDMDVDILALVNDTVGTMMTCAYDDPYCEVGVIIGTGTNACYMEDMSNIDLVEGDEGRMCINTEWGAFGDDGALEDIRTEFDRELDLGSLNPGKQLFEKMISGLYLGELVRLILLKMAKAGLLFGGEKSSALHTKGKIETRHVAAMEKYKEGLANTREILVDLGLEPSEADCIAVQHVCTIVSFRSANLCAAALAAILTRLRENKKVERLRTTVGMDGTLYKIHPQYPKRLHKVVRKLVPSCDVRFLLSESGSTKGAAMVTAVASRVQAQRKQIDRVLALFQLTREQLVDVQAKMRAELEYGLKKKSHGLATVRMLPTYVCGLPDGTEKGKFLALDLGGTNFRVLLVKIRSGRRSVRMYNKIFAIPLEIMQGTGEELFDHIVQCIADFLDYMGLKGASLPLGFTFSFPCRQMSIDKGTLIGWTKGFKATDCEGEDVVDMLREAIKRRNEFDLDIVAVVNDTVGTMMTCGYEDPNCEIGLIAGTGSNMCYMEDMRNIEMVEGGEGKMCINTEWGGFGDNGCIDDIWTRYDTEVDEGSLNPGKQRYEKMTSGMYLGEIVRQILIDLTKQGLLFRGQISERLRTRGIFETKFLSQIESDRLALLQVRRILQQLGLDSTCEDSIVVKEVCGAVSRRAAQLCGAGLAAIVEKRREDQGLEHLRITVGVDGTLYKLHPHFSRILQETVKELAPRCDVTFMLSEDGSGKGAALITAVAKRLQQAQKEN
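Test system: recombinant HKDC1 (HK5) hexokinase enzyme, produced in-house / Doses: 20 µM test compound, 1% DMSO / Timing: 90 min, room temperature / Detection: G6PDH/diaphorase-coupled fluorescence, 1 mM NADP, 100 µM resazurin, 525/613 nm / Control set: DMSO wells with and without enzyme mix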
PfGluPho inh: PfG6PD (Plasmodium falciparum) enzyme inhibition; PfGluPho enzyme, NADPH resazurin-diaphorase fluorescence; inhibition, % at 20 µM; hit rate 0.78% among 350,000; AID 504690;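 active = inhibition reaching at least a set limit at 20 µM in the primary screen, cut at about 59% in these data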
TbHK1 inh: T. brucei hexokinase 1 inhibition. recombinant TbHK1, G6PDH-coupled NADH A340. inhibition, % at 10 µM. hit rate 0.11% among 220,000. AID 1430;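 active = inhibition of 50% or more in the single-dose primary screen; inactive = inhibition below 50%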
G6PDH CS: inhibits Leuconostoc G6PDH, flagging false hits in G6PDH-based assays; inhibition, % at 5 µM; AID 1020; Purified L. mesenteroides G6PDH, diaphorase/resazurin coupled fluorescence, 45 min; hit rate 0.12% among 200,000; in the data active = inhibition above about 50%
PfGluPho conf: confirmation of Plasmodium falciparum G6PD inhibitors; shares compounds with PfGluPho inh; recombinant PfGluPho, NADPH-diaphorase-resazurin fluorescence; inhibition, % at 20 µM; hit rate 34% among 2,400; AID 504753;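 active = inhibition of at least 50% at 20 µM in any single replicate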
Diaphorase 10uM: diaphorase inhibition or oxidation at 10 uM NADPH. shares compounds with PfGluPho inh. diaphorase-coupled resazurin reduction, fluorescence, NADPH 10 uM. inhibition, % at 20 µM. hit rate 39% among 820;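 active = average inhibition reaching 50% or more with the compound at 20 µM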;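 also: resorufin red fluorescence formed as diaphorase reduces resazurin using NADPH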
Diaph ctr 30uM: inhibits diaphorase or oxidizes, flagging false PfG6PD hits. hit rate 29% among 820. inhibition, % at 20 µM. AID 504863. shares compounds with PfGluPho inh. Diaphorase/resazurin coupled assay, resorufin fluorescence, 30 uM NADPH;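 active = inhibition averaging 50% or more, tested at 20 µM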
A number is an active result; – = inactive; · = no result given; ! = a repeat was not active.

SMILES | Diaph inh CS | HKDC1 inhibitor | PfGluPho inh | TbHK1 inh | G6PDH CS | PfGluPho conf | others
Cc1cc(C)c2nc3sc(C(=O)N4CCOCC4)c(N)c3cc2c1 | · | – | 65 | – | · | –
CCn1c(O)c(N=N)c2ccccc21 | – | – | – | – | – | ·
O=C(Nc1ccc(N2CCOCC2)c(Cl)c1)c1ccc2c(c1)OCCO2 | · | – | 83 | – | – | –
Cc1cc(CNC(=S)Nc2ccc(S(=O)(=O)Nc3ncccn3)cc2)nn1C | · | – | – | · | · | ·
Cc1cccc(-c2nc3ccccc3c(=O)n2NC(=S)N(C)C)c1 | – | – | 61.8 | – | – | –
COc1ccc2[nH]c3c(C)c4ccncc4c(C)c3c2c1 | · | – | 60 | – | · | –
CCCOc1ccc(N2C(=O)CC(NCCc3ccc(S(N)(=O)=O)cc3)C2=O)cc1 (centres undefined) | – | – | – | – | – | ·
CC(C)NC(=O)c1cc2ccccc2o1 | – | – | – | – | – | ·
CCOC(=O)C1=C(O)/C(=C/c2ccc(OCC(=O)O)c(OCC)c2)SC1=Nc1ccc(OC)cc1 | – | – | – | – | – | ·
O=C(Nc1sc2c(c1C(=O)O)CCCC2)c1ccc(Cl)cc1 | · | – | 124 | · | · | 77 | Diaphorase 10uM=73;Diaph ctr 30uM=72
CC1=CN2C(=N)/C(=C/c3ccc([N+](=O)[O-])o3)C(=O)N=C2S1 | – | – | 59 | – | – | 73 | Diaphorase 10uM=–;Diaph ctr 30uM=–
CCOC(=O)c1sc(NC(=O)c2ccoc2C)c(C(N)=O)c1C | · | – | – | · | · | ·
Cc1ccc(NC(=O)c2cc3ccccc3o2)cc1Cl | · | – | 100 | · | · | –
CC(C)Nc1nc(-c2ccncc2)nc(-c2ccccc2)c1C#N | · | – | – | · | · | ·
COc1cccc(OC)c1C(=O)OCCCOC(=O)c1c(OC)cccc1OC | · | – | – | · | · | ·
CCCCC(=O)Nc1sc(C(=O)N(CC)CC)c(C)c1C(=O)OC | – | – | 70 | – | – | –
Cc1cc(C)nc(NC(N)=NC(C)c2ccccc2)n1 (centres undefined) | – | – | – | – | – | ·
O=C(Nc1ccc(N2CCCCC2)c(Cl)c1)c1ccc2c(c1)OCCO2 | – | – | 99 | – | – | –
CCOc1ccccc1NC(=O)CCCc1nc2ccccc2c(=O)[nH]1 | – | – | 67.1 | – | – | 53.0 | Diaphorase 10uM=–;Diaph ctr 30uM=–
CCCSc1nc(N)nc(-c2cccs2)c1C#N | – | – | – | – | – | ·
Cc1cc(SCC(=O)N/N=C/c2ccco2)nc2ccccc12 | – | – | 79.6 | – | – | 52.2 | Diaphorase 10uM=57.6;Diaph ctr 30uM=–
Cc1ccc(C(=O)Nc2ccc(Br)c(C(F)(F)F)c2)cc1 | – | – | 69 | – | – | –
CCCn1c(N)c(C(=O)CSc2ncn[nH]2)c(=O)n(C)c1=O | · | – | – | · | · | ·
Cc1c(Cl)cccc1NC(=O)C1Cc2ccccc2CN1C(=O)c1ccccc1 (centres undefined) | – | – | 81 | – | – | –
Cc1ccc(/C=C/C(=O)NCCc2ccccc2)o1 | · | – | 75 | · | · | –
SMILES | Diaph inh CS | HKDC1 inhibitor | PfGluPho inh | TbHK1 inh | G6PDH CS | PfGluPho conf | others
Cc1cc(-n2c(C)cc(C(=O)COc3ccc4ccc(=O)oc4c3)c2C)no1 | – | – | 89.4 | – | – | –
CC(=O)Oc1ccc(-c2csc(Nc3ccc(S(N)(=O)=O)cc3)n2)cc1 | · | – | 62 | – | – | –
N#CCC(=O)N/N=C/c1cn(Cc2ccc(Cl)c(Cl)c2)c2ccccc12 | · | – | – | – | · | ·
COc1cc(C2c3c([nH]c(=O)[nH]c3=O)Nc3ccc4ccccc4c32)ccc1O (centres undefined) | – | – | – | – | – | ·
COc1ccc(C(=O)Nc2ccc(O)c3ccccc23)cc1 | · | – | – | · | · | ·
CCCCNC1=CC(=O)C(NCCCC)=CC1=O | · | – | 62.2 | · | · | –
Cc1nc(NCc2ccco2)c(C#N)c2c1COC(C)(C)C2 | – | – | – | – | – | ·
COc1cccc(C(=O)Nc2nnc(-c3ccccc3)s2)c1OC | · | – | – | · | · | ·
CCCCCC(=O)NNC(=O)c1c(O)c2ccccc2n(CC)c1=O | – | – | – | – | – | ·
O=[N+]([O-])c1ccc(SCCc2ccncc2)cc1 | · | – | 68! | – | · | –
COc1cc(NCc2ccccc2)c2ncn(Cc3ccccc3)c2c1 | · | – | 65.8 | · | · | 49.9 | Diaphorase 10uM=–;Diaph ctr 30uM=–
CCOc1ccc(CCNC(=O)c2nn(C)c3c2CS(=O)(=O)c2ccccc2-3)cc1OCC | · | – | – | · | · | ·
O=C1CCCN1CCCNc1ccc2nnc(CCC(=O)N3CCN(c4ccccc4)CC3)n2n1 | · | – | – | · | · | ·
O=[N+]([O-])c1ccc(SCCc2ccccn2)cc1 | · | – | – | – | · | ·
CCC(C)C(NS(=O)(=O)c1ccc(C)cc1)C(=O)Oc1ccc2c3c(c(=O)oc2c1)CCC3 (centres undefined) | – | – | – | – | – | ·

Assay outcomes from PubChem.
